ChEMBL document CHEMBL3351600, “Sulfur, selenium and tellurium pseudopeptides: synthesis and biological evaluation” (Bioorg Med Chem, 2014)

Legend:
NCI-H522 = test: Growth inhibition of human NCI-H522 cells after 48 hrs; format: functional; conditions: NCI-H522, 48 h
In short: (§1)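 NCI-60 human tumour cell line panel screen run at the US National Cancer Institute under its standard cytotoxicity protocol. It covers leukaemia, NSCLC, colon, CNS, melanoma, ovarian, renal, prostate and breast lines. An initial single-dose test was followed by five-dose testing with 48 h compound exposure.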

Aspergillus niger = test: Antimicrobial activity against Aspergillus niger assessed as inhibition at 20 ug/6 mm disk after 1 to 2 days by agar diffusion assay; format: functional
In short: (§2)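 Standard agar diffusion: 6-mm paper disks loaded with 20 µg of compound were placed on inoculated plates. Inhibition-zone diameter (mm) was read after 1 and 2 days of growth.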

[1] = Growth inhibition of human BT549 cells after 48 hrs; format: functional; conditions: BT-549, 48 h; in short: as §1
SNB-19 = test: Growth inhibition of human SNB19 cells after 48 hrs; format: functional; conditions: SNB-19, 48 h, read-out: pLC50 (the source's name) (converted)
In short: (§3)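 Run by the NCI 58-cell-line screen under its standard cytotoxicity protocol. Compounds were first tested at a single dose, then at five doses. Cells were exposed to compound for 48 h.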

SK-MEL-2 = test: Growth inhibition of human SK-MEL-2 cells after 48 hrs; format: functional; conditions: SK-MEL-2, 48 h; in short: as §1
[2] = Growth inhibition of human OVCAR8 cells after 48 hrs; format: functional; conditions: OVCAR-8, 48 h; in short: as §1
Micrococcus luteus = test: Antimicrobial activity against Micrococcus luteus assessed as inhibition at 20 ug/6 mm disk after 1 to 2 days by agar diffusion assay; format: functional; in short: as §2
[3] = Lipophilicity, log K of the compound by HPLC analysis
[4] = Growth inhibition of human UO31 cells after 48 hrs; format: functional; conditions: UO-31, 48 h; in short: as §3
Saccharomyces cerevisiae = test: Antimicrobial activity against Saccharomyces cerevisiae assessed as inhibition at 20 ug/6 mm disk after 1 to 2 days by agar diffusion assay; format: functional; in short: as §2
HT-29 = test: Growth inhibition of human HT-29 cells after 48 hrs; format: functional; conditions: HT-29, 48 h; in short: as §1
[5] = Growth inhibition of human OVCAR4 cells after 48 hrs; format: functional; conditions: OVCAR-4, 48 h; in short: as §1
[6] = Growth inhibition of human HCT116 cells after 48 hrs; format: functional; conditions: HCT-116, 48 h; in short: as §1
SNB-75 = test: Growth inhibition of human SNB75 cells after 48 hrs; format: functional; conditions: SNB-75, 48 h; in short: as §3
[7] = Growth inhibition of human RPMI8226 cells after 48 hrs; format: functional; conditions: RPMI-8226, 48 h; in short: as §1
SF-268 = test: Growth inhibition of human SF268 cells after 48 hrs; format: functional; conditions: SF-268, 48 h; in short: as §1
SK-MEL-5 = test: Growth inhibition of human SK-MEL-5 cells after 48 hrs; format: functional; conditions: SK-MEL-5, 48 h; in short: as §3
[8] = Growth inhibition of human UACC62 cells after 48 hrs; format: functional; conditions: UACC-62, 48 h; in short: as §3
A-431 = test: Cytotoxicity against human A431 cells assessed as cell viability after 24 hrs incubation by MTT assay; format: functional, cell-based; conditions: A-431, 24 h
In short: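 Cell lines came from DSMZ; primary human fibroblasts served as non-cancer controls. Cells were grown in medium with 10% FCS, seeded at 50,000 cells/ml, and grown 2 days at 37 °C, 10% CO2. Serial dilutions were then added for 24 h. MTT (final 0.5 mg/ml) was added for 2 h. Formazan was pelleted, PBS-washed, dissolved in isopropanol/0.4% HCl and read at 590 nm. Two parallel experiments were run. IC50 was taken as the concentration giving 50% of untreated-control absorbance.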

T47D = test: Growth inhibition of human T47D cells after 48 hrs; format: functional; in short: as §3
HL-60(TB) = test: Growth inhibition of human HL-60(TB) cells after 48 hrs; format: functional; conditions: HL-60, 48 h; in short: as §1
A498 = test: Growth inhibition of human A498 cells after 48 hrs; format: functional; conditions: A498, 48 h; in short: as §1
[9] = Growth inhibition of human HOP92 cells after 48 hrs; format: functional; conditions: HOP-92, 48 h; in short: as §1
[10] = Growth inhibition of human MOLT4 cells after 48 hrs; format: functional; conditions: MOLT-4, 48 h; in short: as §1
A549 = test: Growth inhibition of human A549/ATCC cells after 48 hrs; format: functional; conditions: A549, 48 h; in short: as §1
Staphylococcus aureus = test: Antimicrobial activity against Staphylococcus aureus assessed as inhibition at 20 ug/6 mm disk after 1 to 2 days by agar diffusion assay; format: functional; in short: as §2
MDA-MB-435 = test: Growth inhibition of human MDA-MB-435 cells after 48 hrs; format: functional; conditions: MDA-MB-435, 48 h; in short: as §1
K562 = test: Growth inhibition of human K562 cells after 48 hrs; format: functional; conditions: K562, 48 h; in short: as §1
NCI-H23 = test: Growth inhibition of human NCI-H23 cells after 48 hrs; format: functional; conditions: NCI-H23, 48 h, read-out: pLC50 (the source's name) (converted); in short: as §1
SK-OV-3 = test: Growth inhibition of human SKOV3 cells after 48 hrs; format: functional; conditions: SK-OV-3, 48 h; in short: as §3
[11] = Growth inhibition of human UACC257 cells after 48 hrs; format: functional; conditions: UACC-257, 48 h; in short: as §3
[12] = read-out: pLC50 (the source's name) (converted)

COc1ccc(N(CC(=O)NCCC[Te]c2ccccc2)C(=O)CCSC2=C(C)C(=O)c3ccccc3C2=O)cc1
GI50 (NCI-H522): 1.07 µM | CC50 (NCI-H522; [12]): > 100 µM | TGI (NCI-H522; read-out: pTGI (converted)): 3.39 µM | diameter of the inhibition zone (DIZ) (Aspergillus niger): 0 mm | LC50 (concentration killing 50% of cells) [1]: 16.6 µM | CC50 (SNB-19): 56.2 µM | GI50 (SK-MEL-2): 2.29 µM | CC50 (SK-MEL-2; [12]): 14.8 µM | TGI (SK-MEL-2; read-out: pTGI (converted)): 5.01 µM | GI50 [2]: 0.589 µM | LC50 [2]: 30.9 µM | TGI ([2]; read-out: pTGI (converted)): 3.8 µM | diameter of the inhibition zone (DIZ) (Micrococcus luteus): 8 mm | log K [3]: -0.54 | GI50 [4]: 1.66 µM | LC50 [4]: 8.71 µM | TGI ([4]; read-out: pTGI (converted)): 2.19 µM | diameter of the inhibition zone (DIZ) (Saccharomyces cerevisiae): 0 mm | GI50 (HT-29): 1.62 µM | CC50 (HT-29; [12]): 50.1 µM | TGI (HT-29; read-out: pTGI (converted)): 4.9 µM | GI50 [5]: 2.63 µM | LC50 [5]: 31.6 µM | TGI ([5]; read-out: pTGI (converted)): 10.2 µM | Retention_time: 0.938 min | GI50 [6]: 0.339 µM | CC50 [6, 12]: 5.5 µM | TGI ([6]; read-out: pTGI (converted)): 1.29 µM | GI50 (SNB-75): 1.82 µM | CC50 (SNB-75; [12]): 45.7 µM | TGI (SNB-75; read-out: pTGI (converted)): 6.92 µM | GI50 [7]: 0.55 µM | CC50 [7, 12]: > 100 µM | TGI ([7]; read-out: pTGI (converted)): 3.09 µM | GI50 (SF-268): 0.468 µM | CC50 (SF-268; [12]): 5.5 µM | TGI (SF-268; read-out: pTGI (converted)): 1.86 µM | GI50 (SK-MEL-5): 1.62 µM | CC50 (SK-MEL-5; [12]): 5.75 µM | TGI (SK-MEL-5; read-out: pTGI (converted)): 3.09 µM | GI50 [8]: 1.91 µM | CC50 [8, 12]: 19.1 µM | TGI ([8]; read-out: pTGI (converted)): 4.9 µM | IC50 (A-431): 1 µM | GI50 (T47D): 1.55 µM | TGI (T47D; read-out: pTGI (converted)): 3.55 µM | GI50 (HL-60(TB)): 2.88 µM | CC50 (HL-60(TB); [12]): > 100 µM | TGI (HL-60(TB); read-out: pTGI (converted)): 6.76 µM | GI50 (A498): 1.35 µM | TGI (A498; read-out: pTGI (converted)): 3.24 µM | GI50 [9]: 1.45 µM | CC50 [9, 12]: 13.2 µM | TGI ([9]; read-out: pTGI (converted)): 3.98 µM | GI50 [10]: 0.537 µM | CC50 [10, 12]: > 100 µM | TGI ([10]; read-out: pTGI (converted)): 3.55 µM | GI50 (A549): 0.257 µM | CC50 (A549; [12]): 3.47 µM | TGI (A549; read-out: pTGI (converted)): 0.724 µM | diameter of the inhibition zone (DIZ) (Staphylococcus aureus): 11 mm | GI50 (MDA-MB-435): 2.45 µM | CC50 (MDA-MB-435; [12]): 26.9 µM | TGI (MDA-MB-435; read-out: pTGI (converted)): 6.31 µM | GI50 (K562): 1.95 µM | CC50 (K562; [12]): > 100 µM | TGI (K562; read-out: pTGI (converted)): 5.13 µM | CC50 (NCI-H23): 20.4 µM | GI50 (SK-OV-3): 1.86 µM | CC50 (SK-OV-3; [12]): 8.71 µM | TGI (SK-OV-3; read-out: pTGI (converted)): 3.98 µM | GI50 [11]: 2.04 µM | CC50 [11, 12]: 16.6 µM | TGI ([11]; read-out: pTGI (converted)): 5.01 µM
